Assay outcomes deposited in PubChem BioAssay by several laboratories.
This excerpt belongs to a sample that is enriched for hits.
CHOP UPR activ = activators of apoptotic arm of unfolded protein response (CHOP). CHO-CHOP luciferase reporter, UPR activation, luminescence; percent of tunicamycin response over DMSO baseline. AID 449763. actives 0.34% (n = 330,000). activation, % at 10 µM;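 active = at 10 µM dose, activation of 40% or more, normalized to positive control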;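 note: 100% = tunicamycin at 10 µg/mL and 0% = DMSO alone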
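Assay system: CHO-CHOP cells, stable luciferase reporter of PERK-eIF2a-CHOP signalling / Buffer or medium: F12 plus 10% serum / Compound dosing: one dose, 10 µM in 0.5% DMSO / Times: 6 h compound treatment, 37 °C / Technique: luciferase luminescence / Read-out: % reporter activation, DMSO baseline versus tunicamycin full activation / Benchmarks: tunicamycin and DMSO controls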
Bfl-1 A1 inh = inhibitors of the anti-apoptotic protein A1, read as caspase activation; caspase activation, % (test concentration not listed); MEF A1-2A-BIM cells, Caspase-Glo 3/7 luminescence, 3 h; percent of clofoctol response, vehicle zero; actives 0.066% (n = 330,000);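 active = over half of replicate activation scores above 10%, or exactly half above 10 with the replicate mean above 10; inconclusive = replicate mean below 10 yet half the replicates above 10; inactive = over half of replicates below 10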
UPR XBP1 act = activators of adaptive arm of unfolded protein response (XBP1). CHO-XBP1 luciferase reporter, IRE1-XBP1 UPR activation, luminescence; percent of tunicamycin response, DMSO as zero. activation, % at 20 µM. actives 0.33% (n = 330,000). AID 463104;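 active = versus positive control, 20 µM dose yields 30% or more activation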;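 note: 100% = tunicamycin at 10 µg/mL and 0% = DMSO only wells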
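Test system: CHO-XBP1 luciferase reporter cells | Buffer or medium: Serum-containing F12 medium, 10% FBS | Schedule: 6 h compound exposure at 37 °C, 5% CO2 | Detection: Steady-Glo luciferase glow luminescence, 10 min after reagent addition | Read-out basis: Activation, % of tunicamycin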
CHOP inhibitor = inhibitors of CHOP induction in ER stress response | CHO-K1 CHOP-promoter luciferase, tunicamycin-induced, 15-18 h | inhibition, % at 10 µM | actives 3.8% (n = 220,000);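 active = compounds that reduced the stress-induced luciferase reporter signal by more than about 70% of percent inhibition, limit read from the data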;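 note: 0% = tunicamycin plus vehicle and 100% = wells without tunicamycin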
CHOP confirm = confirmation of CHOP induction inhibitors; shares compounds with CHOP inhibitor; CHO-CHOP promoter luciferase reporter, tunicamycin-induced, luminescence; inhibition, % at 10 µM; actives 45% (n = 2,100); AID 504437;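 active = mean of three repeat readings of reporter signal inhibition above a set limit, cut at about 70% in these data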;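 note: 0% = tunicamycin plus vehicle and 100% = wells lacking tunicamycin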
Starred values were filed as active, the others as inactive; ? = inconclusive; · = not tested or not shown.

SMILES | CHOP UPR activ | Bfl-1 A1 inh | UPR XBP1 act | CHOP inhibitor | CHOP confirm
O=C(Nc1nc(-c2cc3ccccc3o2)cs1)c1ccc(S(=O)(=O)N2CCCC2)cc1 | 9.1 | -0.2 | 1.0 | 59.7 | ·
O=C(Cn1ncc(Cl)c(Cl)c1=O)N1CCN(Cc2ccccc2)CC1 | · | · | · | 107.2* | -168.9
COc1ccc(N2C(=O)CC(Sc3nnnn3-c3ccc(F)cc3)C2=O)cc1 (configuration not stated) | 3.8 | 0.6 | -8.0 | 106.6* | 134.1*
Oc1ccc(F)cc1-c1cc(-c2ccc3c(c2)OCCO3)n[nH]1 | 1.9 | -3.8 | 1.3 | 98.9* | 4.5
CC(C)N(Cc1nc(-c2ccc(Cl)cc2)no1)C(=O)CCCN1C(=O)c2ccccc2C1=O | 0.9 | · | -4.3 | 67.3 | ·
CC(=O)N1N=C(c2cccs2)CC1c1cc2cc(C)ccc2nc1Cl (configuration not stated) | -2.5 | 0.6 | 12.0 | 105.6* | -54.6
COCCNC(=O)Cn1ncc2ccsc2c1=O | 0.4 | -0.2 | -3.4 | -13.8 | ·
CCc1ccccc1NC(=O)C1CCCN(c2ncccn2)C1 (configuration not stated) | 0.0 | 0.4 | -2.4 | · | ·
Cc1[nH]nc(N=CC2=C(O)CC(c3ccco3)CC2=O)c1-c1ccc(Cl)cc1 (configuration not stated) | 22.7 | 0.3 | 6.8 | 104.5* | 80.0*
COc1ccccc1CCNC(=O)c1cc(-c2ccncc2)nc2ccc(Br)cc12 | · | · | · | 104.2* | -74.2
COc1ccc(OCC(=O)Nc2nc3cc4c(cc3s2)OCCO4)cc1 | 2.5 | -0.7 | -0.5 | · | ·
Cc1c(CCOC(=O)C23CC4CC(CC(C4)C2)C3)sc[n+]1CC#N | 0.3 | -0.1 | 11.4 | -18.1 | ·
O=c1c(Cl)c(Cl)cnn1Cc1nnc(-c2ccc(Cl)cc2)o1 | · | · | · | 107.5* | 37.7
COCCN=C1NN=C(c2cc(C)n(CC3CCCO3)c2C)CS1 (configuration not stated) | -1.8 | 0.3 | -6.2 | -3.8 | ·
O=C(/C=C/Nc1ccc(S(=O)(=O)Nc2ncccn2)cc1)c1ccc(Cl)c(Cl)c1 | 0.7 | -0.3 | -0.6 | 102.3* | 4.8
COc1cc(C(=O)ON=C2C(C)=CC(=O)C=C2C)cc(OC)c1OC | 25.4 | -6.0 | -2.7 | 110.1* | -112.2
O=C(O)CNS(=O)(=O)c1ccc2c(c1)C(=O)c1cc(S(=O)(=O)NCC(=O)O)ccc1-2 | 0.2 | -0.5 | -2.5 | · | ·
O=C(Nc1cccc(-c2nc3ncccc3o2)c1)c1cc2ccccc2o1 | -1.5 | 0.1 | -1.4 | 20.4 | ·
C/C(=C\C(=O)C(F)(F)F)Nc1ccc(C)cc1 | 3.6 | -0.6 | 0.1 | -0.4 | ·
CCN(CC)C(=O)Cn1cc(C(=O)C(=O)NCCc2ccc(S(N)(=O)=O)cc2)c2ccccc21 | -1.0 | 2.1 | -0.7 | 10.9 | ·
COc1ccc2c(c1)[nH]c(=O)c1sc3ccccc3c12 | 3.9 | -0.3 | 11.4 | 108.4* | 56.5
Oc1ccc(-c2ccccc2)cc1CN1CCCCCC1 | 0.0 | 1.6 | 3.0 | · | ·
Cc1cc(C(=O)COC(=O)c2ccccc2O)c(C)n1CC1CCCO1 (configuration not stated) | -9.3 | -10.0 | -8.6 | · | ·
Cc1cc(C)n(-c2nc(Nc3ccccc3C)nc(-n3nc(C)cc3C)n2)n1 | 5.2 | 4.3 | -3.2 | 98.6* | 36.2
O=C(CCl)Nc1cc(-c2ccccc2)nn1-c1ccccc1 | 11.9 | -0.1 | -5.9 | · | 83.4*
SMILES | CHOP UPR activ | Bfl-1 A1 inh | UPR XBP1 act | CHOP inhibitor | CHOP confirm
CN1CCN(C2CC(=O)N(Cc3ccc(N4CCCC4=O)cc3)C2=O)CC1 (configuration not stated) | -0.4 | 0.2 | -2.5 | -3.6 | ·
CCCCCCCc1nc2sc3c(c2c(=O)n1N)CC(C)(C)OC3 | 0.9 | 0.2 | -0.4 | 0.6 | ·
CN(CC(O)COc1ccccc1F)C1CCCCC1 (configuration not stated) | -1.1 | -0.7 | -0.9 | 12.3 | ·
O=C(NCc1nnc(SCC(=O)N2CCCc3ccccc32)n1-c1ccccc1)c1cccc2ccccc12 | -0.8 | -1.0 | -3.4 | 37.9 | ·
CCOC(=O)c1cc(-c2ccc(C)cc2)n(CCC(=O)NCCN(C)C)c1C | -1.7 | -0.9 | 1.8 | 53.9 | ·
O=C(Cc1csc(Nc2nc(=S)[nH]c3ccccc23)n1)N1CCN(c2cccc(C(F)(F)F)c2)CC1 | 2.3 | -0.2 | 4.5 | 106.8* | 66.1
N#C/C(=C\c1ccncc1)c1nc2ccccc2c(=O)[nH]1 | 1.4 | -0.2 | -0.2 | 6.4 | ·
CCOC(=O)/C(=C/c1ccc(OC(=O)c2ccccc2)cc1)C(C)=O | 4.4 | -2.6 | 18.3 | 101.0* | -30.5
O=C(NC1=C(Nc2ccc(Cl)cc2)C(=O)c2ccccc2C1=O)c1ccccc1 | 4.6 | 0.1 | -2.1 | -53.5 | ·
Cc1onc(-c2ccccc2Cl)c1C(=O)N1CCCC1 | 0.6 | 0.9 | -5.2 | · | ·
CCNc1oc(-c2ccc(OC)cc2)nc1S(=O)(=O)c1ccc(Br)cc1 | 0.3 | 0.7 | -0.7 | 35.0 | ·
CCOC(=O)c1c(C)[nH]c(C(=O)COC(=O)C2CC(=O)N(Cc3ccccc3)C2)c1C (configuration not stated) | 1.5 | 0.7 | -0.8 | 101.4* | 5.5
COc1ccccc1CNC(=O)c1cn(C)c2ccc(S(=O)(=O)N3CCCC3)cc2c1=O | 0.7 | 0.0 | -2.1 | 106.1* | 51.5
Cc1ccc(/C=N/n2c(C3CCCCC3)n[nH]c2=S)s1 | 2.7 | 0.1 | 0.8 | 104.8* | 95.6*
O=C1CC(c2ccco2)CC(O)=C1C=Nc1ccccc1-c1ccccc1 (configuration not stated) | 2.1 | 0.0 | -7.0 | 103.8* | 94.9*
CC(C)(C)c1cc(S(=O)(=O)CCc2ccccn2)cc(C(C)(C)C)c1F | 1.9 | 0.9 | 1.2 | 97.2* | 130.7*
O=C(NCc1ccc(OC(F)(F)F)cc1)C1CC2Cn3c(nc4ccccc43)C2N1Cc1ccccc1 (configuration not stated) | -0.4 | 0.1 | -1.7 | · | ·
CC(C)(C=O)C1=CC(=O)c2ccccc2C1=O | · | -0.7 | · | 98.2* | -225.4
CC(NO)/C(=N\O)c1cccs1 (configuration not stated) | 0.5 | -1.4 | -3.2 | 106.3* | 40.0
Cc1c(C(=O)Nc2cccc([N+](=O)[O-])c2)csc1-c1ccccc1 | 4.1 | -6.1 | 3.8 | 64.7 | ·
O=C(Cc1cccs1)N/N=C/C(Br)=C/c1ccccc1 | 3.2 | 0.9 | 3.3 | 104.1* | 66.5
COCCCN=C1NN=C(c2cc(C)n(-c3ccccc3F)c2C)CS1 | -4.9 | -1.1 | -3.5 | 44.0 | ·
O=C(Nc1nc2ccc(SC(F)F)cc2s1)c1ccc(NS(=O)(=O)c2ccc(F)c(F)c2)cc1 | 7.4 | 0.0 | 1.6 | 105.8* | -4.6
O=C(/C=C/c1cccc([N+](=O)[O-])c1)c1ccc([N+](=O)[O-])o1 | · | 1.9 | · | · | ·
c1ccc(CCNc2ncnc3ccccc23)cc1 | 3.1 | -2.1 | -1.4 | 61.0 | ·
C/C(=N\NC(=O)CCCCCNC(=O)c1ccccc1)c1ccccc1O | -1.3 | 1.0 | -3.8 | 3.2 | ·
COc1ccc(-c2n[nH]c(C)c2-c2cnn(-c3ccccc3)c2)c(O)c1C | 1.6 | -0.3 | 0.6 | 98.6* | 2.9
O=C(N/N=C/c1ccc(Cl)cc1Cl)c1n[nH]c2c1CCCC2 | 8.1 | -0.1 | 5.0 | 14.4 | ·
O=C(Nc1nccs1)C1CC(=O)N(c2ccc(Cl)cc2)C1 (configuration not stated) | 0.8 | 1.4 | -0.8 | 13.2 | ·
